We go through eleven compounds from ChEMBL document CHEMBL1148192, “Nagelamides A-H, new dimeric bromopyrrole alkaloids from marine sponge Agelas species” (J Nat Prod, 2004).

Molecules are shown by their SMILES. In brackets after ≈: the same amount, converted by molar mass.

The subject of one assay is Micrococcus luteus. Description: Antimicrobial activity against Micrococcus luteus. The assay is classed as functional. Summed up:
(§1)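 Microbroth dilution method in BHI medium.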

The next assay relates to Bacillus subtilis. Kind of assay: Antimicrobial activity against Bacillus subtilis. The assay is classed as functional. Summed up:
as §1

Another assay concerns Escherichia coli. Kind of assay: Antimicrobial activity against Escherichia coli. The format is functional. In a few lines: as §1
The nature of assay [1]: Inhibition of protein phosphatase 2A in african green monkey COS7 cells. The format is cell-based, Chlorocebus aethiops. The settings on record: cos-7. In a few lines: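 PP2A activity was measured in COS-7 cell extract. Cells were lysed at 4 °C in hypotonic Tris-HCl pH 7.5 buffer with DTT, EGTA and protease inhibitors, then centrifuged at 20000g. Extract at 5 μg/mL protein was preincubated with compound for 10 min at 30 °C. Activity was taken as the okadaic acid (1 nM)-sensitive portion, run in triplicate and reported as the mean.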

One may read the MIC as the lowest concentration that inhibits growth of the organism. Broadly, the IC50 is the concentration at which inhibition is half-maximal.

`Nc1nc([C@H](CCNC(=O)c2cc(Br)c(Br)[nH]2)c2[nH]c(N)nc2CCCNC(=O)c2cc(Br)c(Br)[nH]2)c[nH]1` [NAGELAMIDE D]: the MIC with Micrococcus luteus was determined as 4.17 µg/mL (≈ 5.35 µM); against Bacillus subtilis, 33.3 µg/mL (≈ 42.7 µM); in the assay on Escherichia coli it was 33.3 µg/mL (≈ 42.7 µM).

As for `Nc1nc([C@H]2c3[nH]c(N)nc3C[C@H](CNC(=O)c3cc(Br)c[nH]3)[C@H]2CNC(=O)c2cc(Br)c[nH]2)c[nH]1` [NAGELAMIDE E], the MIC against Micrococcus luteus is 4.17 µg/mL (≈ 6.72 µM); against Bacillus subtilis, 16.7 µg/mL (≈ 26.9 µM); against Escherichia coli it was 33.3 µg/mL (≈ 53.7 µM).

As for `Nc1nc(/C(=C/CNC(=O)c2cc(Br)c(Br)[nH]2)c2[nH]c(N)nc2/C=C/CNC(=O)c2cc(Br)c(Br)[nH]2)c[nH]1` [NAGELAMIDE C], the MIC against Micrococcus luteus is 4.17 µg/mL (≈ 5.37 µM); against Bacillus subtilis it was 33.3 µg/mL (≈ 42.9 µM); with Escherichia coli, 33.3 µg/mL (≈ 42.9 µM). Moreover, in assay [1], the IC50 was above 50 µM.

Consider `Nc1nc([C@H](CCNC(=O)c2cc(Br)c(Br)[nH]2)c2[nH]c(N)nc2/C=C/CNC(=O)c2cc(Br)c(Br)[nH]2)c[nH]1` [NAGELAMIDE A], for which the MIC in the assay with Micrococcus luteus is 2.08 µg/mL (≈ 2.67 µM); against Bacillus subtilis, 16.7 µg/mL (≈ 21.5 µM); in the assay with Escherichia coli it was 33.3 µg/mL (≈ 42.8 µM). Also, the IC50 in assay [1] was determined as 48 µM.

In the case of `NC1=N/C(=N\CCS(=O)(=O)O)C(/C=C/CNC(=O)c2cc(Br)c(Br)[nH]2)(c2[nH]c(N)nc2/C=C/CNC(=O)c2cc(Br)c(Br)[nH]2)N1` (stereo unspecified) [NAGELAMIDE H], the MIC was 16.7 µg/mL (≈ 18.6 µM) in the assay on Micrococcus luteus, 33.3 µg/mL (≈ 37 µM) with Bacillus subtilis and above 33.3 µg/mL with Escherichia coli. Besides, in assay [1], the IC50 is 46 µM.

For `Nc1nc([C@@H](c2[nH]c(N)nc2/C=C/CNC(=O)c2cc(Br)c(Br)[nH]2)[C@H](O)CNC(=O)c2cc(Br)c(Br)[nH]2)c[nH]1` [NAGELAMIDE B], the minimum inhibitory concentration (MIC) against Micrococcus luteus was found to be 4.17 µg/mL (≈ 5.25 µM); against Bacillus subtilis, 33.3 µg/mL (≈ 41.9 µM); in the assay on Escherichia coli it was 33.3 µg/mL (≈ 41.9 µM). In addition, the IC50 in assay [1] was above 50 µM.

Turning to `Nc1nc([C@H]2c3[nH]c(N)nc3C[C@H](CNC(=O)c3cc(Br)c(Br)[nH]3)[C@H]2CNC(=O)c2cc(Br)c(Br)[nH]2)c[nH]1` [NAGELAMIDE G], the MIC against Micrococcus luteus came out at 2.08 µg/mL (≈ 2.67 µM); against Bacillus subtilis it was 16.7 µg/mL (≈ 21.5 µM); against Escherichia coli it was 33.3 µg/mL (≈ 42.8 µM). This compound came in with an IC50 in assay [1] of 13 µM.

As for `Nc1nc([C@H]2c3[nH]c(N)nc3C[C@H](CNC(=O)c3cc(Br)c[nH]3)[C@H]2CNC(=O)c2cc(Br)c(Br)[nH]2)c[nH]1` [NAGELAMIDE F], the figures for the minimal inhibitory concentration (MIC) in the assay with Micrococcus luteus, in the assay with Bacillus subtilis and in the assay with Escherichia coli were 4.17 µg/mL (≈ 5.96 µM), 16.7 µg/mL (≈ 23.9 µM) and 33.3 µg/mL (≈ 47.6 µM), respectively.

`Nc1nc([C@@H]2c3[nH]c(N)nc3C[C@H](CNC(=O)c3cc(Br)c[nH]3)[C@H]2CNC(=O)c2cc(Br)c(Br)[nH]2)c[nH]1` [BROMOAGELIFERIN]: the MIC amounted to 2.08 µg/mL (≈ 2.97 µM) against Micrococcus luteus, 2.08 µg/mL (≈ 2.97 µM) against Bacillus subtilis and 16.7 µg/mL (≈ 23.9 µM) with Escherichia coli. Besides, the IC50 in assay [1] is above 50 µM.

With `Cl.Cl.Nc1ncc([C@H]2[C@H](CNC(=O)c3cc(Br)c[nH]3)[C@@H](CNC(=O)c3cc(Br)c[nH]3)[C@@H]2c2cnc(N)[nH]2)[nH]1` [SCEPTRIN HYDROCHLORIDE], the MIC against Micrococcus luteus came out at 4.07 µg/mL; against Bacillus subtilis it was 8.33 µg/mL; against Escherichia coli, 33.3 µg/mL. Moreover, the IC50 in assay [1] came to 50 µM.

For the compound `Nc1nc([C@@H]2c3[nH]c(N)nc3C[C@H](CNC(=O)c3cc(Br)c[nH]3)[C@H]2CNC(=O)c2cc(Br)c[nH]2)c[nH]1.O=C(O)C(F)(F)F.O=C(O)C(F)(F)F` [AGELIFERIN], the MIC amounted to 4.17 µg/mL against Micrococcus luteus, 8.33 µg/mL with Bacillus subtilis and 33.3 µg/mL in the assay on Escherichia coli. In assay [1], the IC50 was above 50 µM.
